The nature of assay [1]: Inhibition of IGFR.
Assay [2] concerns the target Vascular endothelial growth factor receptor 2 (Homo sapiens, UniProt P35968). As to the kind of experiment: Inhibition of phosphorylated KDR by HTRF assay. The method, boiled down:
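HTRF assay against KDR kinase with 10-point serial dilution. ATP at two-thirds of the experimentally determined Km (Eadie-Hofstee and Lineweaver-Burke). Ki derived from the IC50.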

Assay [3] addresses Hepatocyte growth factor receptor (Homo sapiens, UniProt P08581). Kind of assay: Inhibition of cMet by HTRF assay.
Assay [4] deals with Hepatocyte growth factor receptor c-Met (Mus musculus) (UniProt P16056). As to the kind of experiment: Inhibition of human recombinant HGF-mediated cMet phosphorylation in mouse CT26 cells.

`COc1cc2nccc(Oc3ccc(-c4cnc(Nc5ccc(F)cc5)n(C)c4=O)cc3F)c2cc1OC`: the Ki was 70 nM in assay [1] and 382 nM in assay [2].

On to `COc1cc2nccc(Oc3ccc(-c4ccc(Cc5ccccc5)nn4)cc3F)c2cc1OC`, for which the Ki in assay [2] turned out to be 56 nM; in assay [3], 201 nM.

`COc1cc2nccc(Oc3ccc(-c4cnc(C(N)c5ccccc5)n(C)c4=O)cc3F)c2cc1OC` (centres undefined): the affinity in assay [3], expressed as Ki, was 72 nM.

Take `COc1cc2c(Oc3ccc(-c4cnc(Cc5ccccc5)n(C)c4=O)cc3F)ccnc2cc1OCCCN1CCN(C)CC1`: the inhibition constant Ki in assay [3] was found to be 9.2 nM.

In the case of `COc1cc2nccc(Oc3ccc(-c4cnc(Cc5ccccc5)n(C)c4=O)cc3F)c2cc1OC`, the Ki in assay [1] was 1030 nM; in assay [2] it was above 1300 nM.

`CCN1CCN(CCCOc2cc3nccc(Oc4ccc(-c5cnc(Cc6ccccc6)n(C)c5=O)cc4F)c3cc2OC)CC1` came in with a Ki in assay [3] of 21 nM.

In the case of `COc1cc2c(Oc3ccc(-c4cnc(Cc5ccc(F)cc5)n(C)c4=O)cc3F)ccnc2cc1OCCCN1CCOCC1`, the Ki in assay [1] is 860 nM; in assay [2] it was above 3000 nM; in assay [3], 17 nM. Further, the IC50 in assay [4] stood at 196 nM.

In the case of `COc1cc2nccc(Oc3ccc(-c4cnc(Nc5cccc(F)c5)n(C)c4=O)cc3F)c2cc1OC`, the Ki in assay [3] amounted to 38 nM. That is a double-digit nanomolar value.

The record behind these values is ChEMBL document CHEMBL1140082, “Design, synthesis, and biological evaluation of potent c-Met inhibitors” (J Med Chem, 2008).
